From PMC3975472 (Biomolecules & Therapeutics, 2014)
Where a name gives a salt, the structure may show the parent alone.

Experiments:
[1] = test system: 9 cytochrome P450 (CYP) family members (CYP1A2, CYP2A6, CYP2B6, CYP2C8, CYP2C9, CYP2C19, CYP2D6, CYP2E1, and CYP3A4); assay: Cocktail probe assay in pooled HLMs, all 9 CYP isoforms together; format: in vitro ADME, human; settings: 0–50 μM, 37°C 60 min
In short: (§1)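 Pooled HLMs (0.1 mg) in 0.1 M potassium phosphate, pH 7.4, with cocktail probe substrates, NADPH-generating system and test compound (0.1–25 μM, six levels). Pre-incubation with NADPH for 0 or 15 min (reference inhibitor: 20 min), then 60 min at 37°C. Stopped with acidified acetonitrile plus terfenadine internal standard; metabolites by LC-MS/MS (MRM). IC50 from percent activity vs log[I]; duplicates.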

CYP1A2 = target: T1, CYP1A2 (Homo sapiens, UniProt P05177); assay: Cocktail probe assay in pooled HLMs: CYP1A2-catalyzed phenacetin O-deethylase; format: in vitro ADME; settings: pre-incubation 20 min with NADPH, mean of duplicates
T1 sequence (P05177 1-516): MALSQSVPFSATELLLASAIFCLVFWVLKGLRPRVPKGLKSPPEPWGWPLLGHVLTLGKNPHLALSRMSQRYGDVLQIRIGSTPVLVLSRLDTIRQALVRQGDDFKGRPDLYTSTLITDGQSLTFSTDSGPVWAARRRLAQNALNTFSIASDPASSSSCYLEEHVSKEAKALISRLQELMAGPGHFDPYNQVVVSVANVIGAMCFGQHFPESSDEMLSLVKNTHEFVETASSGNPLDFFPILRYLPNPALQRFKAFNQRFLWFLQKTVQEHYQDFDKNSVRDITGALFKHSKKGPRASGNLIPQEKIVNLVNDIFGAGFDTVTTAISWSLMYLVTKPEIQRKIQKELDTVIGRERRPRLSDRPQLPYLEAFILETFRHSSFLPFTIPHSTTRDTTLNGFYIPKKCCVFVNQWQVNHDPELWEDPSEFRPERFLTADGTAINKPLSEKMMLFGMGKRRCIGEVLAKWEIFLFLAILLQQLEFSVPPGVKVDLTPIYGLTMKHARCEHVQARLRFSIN
In short: as §1

CYP2A6 = target: T2, CYP2A6 (Homo sapiens, UniProt P11509); assay: Cocktail probe assay in pooled HLMs: CYP2A6-catalyzed coumarin 7-hydroxylase; format: in vitro ADME; settings: pre-incubation 20 min with NADPH, mean of duplicates
T2 sequence (P11509 1-494): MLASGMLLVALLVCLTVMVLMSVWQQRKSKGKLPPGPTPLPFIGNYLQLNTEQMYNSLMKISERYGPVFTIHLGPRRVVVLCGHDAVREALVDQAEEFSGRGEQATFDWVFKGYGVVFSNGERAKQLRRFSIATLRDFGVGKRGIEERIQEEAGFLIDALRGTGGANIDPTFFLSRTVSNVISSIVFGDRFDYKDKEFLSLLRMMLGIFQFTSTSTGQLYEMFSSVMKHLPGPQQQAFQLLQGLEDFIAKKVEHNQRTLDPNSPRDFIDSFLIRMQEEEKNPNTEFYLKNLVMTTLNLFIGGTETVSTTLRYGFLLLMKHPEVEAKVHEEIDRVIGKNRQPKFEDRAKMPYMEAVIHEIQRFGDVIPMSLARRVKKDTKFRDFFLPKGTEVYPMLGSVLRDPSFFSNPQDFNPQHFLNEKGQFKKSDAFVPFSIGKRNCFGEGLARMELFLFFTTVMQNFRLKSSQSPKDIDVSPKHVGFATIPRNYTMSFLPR
In short: as §1

CYP2B6 = target: T3, CYP2B6 (Homo sapiens, UniProt P20813); assay: Cocktail probe assay in pooled HLMs: CYP2B6-catalyzed bupropion hydroxylase; format: in vitro ADME; settings: pre-incubation 20 min with NADPH, mean of duplicates
T3 sequence (P20813 1-491): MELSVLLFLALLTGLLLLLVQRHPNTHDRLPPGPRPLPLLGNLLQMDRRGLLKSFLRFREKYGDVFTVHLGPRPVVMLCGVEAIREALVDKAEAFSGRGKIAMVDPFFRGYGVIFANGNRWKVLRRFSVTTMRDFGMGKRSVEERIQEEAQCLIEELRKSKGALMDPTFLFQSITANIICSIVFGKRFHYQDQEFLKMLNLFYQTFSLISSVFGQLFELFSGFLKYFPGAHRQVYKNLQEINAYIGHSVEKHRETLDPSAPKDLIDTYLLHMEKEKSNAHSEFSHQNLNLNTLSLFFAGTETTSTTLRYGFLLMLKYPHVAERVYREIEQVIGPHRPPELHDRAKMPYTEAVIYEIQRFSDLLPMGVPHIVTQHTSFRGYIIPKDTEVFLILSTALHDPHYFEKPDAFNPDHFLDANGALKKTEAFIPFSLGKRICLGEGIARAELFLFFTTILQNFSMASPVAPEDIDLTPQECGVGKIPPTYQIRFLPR
In short: as §1

CYP2C8 = target: T4, CYP2C8 (Homo sapiens, UniProt P10632); assay: Cocktail probe assay in pooled HLMs: CYP2C8-catalyzed amodiaquine N-deethylase; format: in vitro ADME; settings: pre-incubation 20 min with NADPH, mean of duplicates
T4 sequence (P10632 1-490): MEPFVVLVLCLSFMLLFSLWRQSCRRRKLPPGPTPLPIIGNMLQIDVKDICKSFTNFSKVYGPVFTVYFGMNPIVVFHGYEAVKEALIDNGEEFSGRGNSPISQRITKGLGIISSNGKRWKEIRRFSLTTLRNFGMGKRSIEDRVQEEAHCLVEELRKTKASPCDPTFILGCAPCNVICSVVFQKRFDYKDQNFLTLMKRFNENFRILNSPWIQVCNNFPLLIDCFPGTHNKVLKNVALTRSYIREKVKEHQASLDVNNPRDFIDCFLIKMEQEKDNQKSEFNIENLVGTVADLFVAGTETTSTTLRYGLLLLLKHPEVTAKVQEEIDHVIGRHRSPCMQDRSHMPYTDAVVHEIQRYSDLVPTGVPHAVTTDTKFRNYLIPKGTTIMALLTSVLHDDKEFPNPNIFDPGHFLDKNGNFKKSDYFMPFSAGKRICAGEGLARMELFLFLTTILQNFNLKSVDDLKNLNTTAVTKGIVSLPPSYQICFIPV
In short: as §1

CYP2C9 = CYP2C9 (Homo sapiens, UniProt P11712); assay: Cocktail probe assay in pooled HLMs: CYP2C9-catalyzed diclofenac 4′-hydroxylase; format: in vitro ADME; settings: pre-incubation 20 min with NADPH, mean of duplicates
In short: as §1

CYP2C19 = CYP2C19 (Homo sapiens, UniProt P33261); assay: Cocktail probe assay in pooled HLMs: CYP2C19-catalyzed omeprazole 5-hydroxylase; format: in vitro ADME; settings: pre-incubation 20 min with NADPH, mean of duplicates
In short: as §1

CYP2D6 = CYP2D6 (Homo sapiens, UniProt P10635); format: in vitro ADME; settings: IC50, HLMs, pre-incubation 20 min with NADPH, mean of duplicates
In short: as §1

CYP2E1 = CYP2E1 (Homo sapiens, UniProt P05181); format: in vitro ADME; settings: IC50, HLMs, pre-incubation 20 min with NADPH, mean of duplicates
In short: as §1

Sequence of CYP2E1 (P05181 whole entry): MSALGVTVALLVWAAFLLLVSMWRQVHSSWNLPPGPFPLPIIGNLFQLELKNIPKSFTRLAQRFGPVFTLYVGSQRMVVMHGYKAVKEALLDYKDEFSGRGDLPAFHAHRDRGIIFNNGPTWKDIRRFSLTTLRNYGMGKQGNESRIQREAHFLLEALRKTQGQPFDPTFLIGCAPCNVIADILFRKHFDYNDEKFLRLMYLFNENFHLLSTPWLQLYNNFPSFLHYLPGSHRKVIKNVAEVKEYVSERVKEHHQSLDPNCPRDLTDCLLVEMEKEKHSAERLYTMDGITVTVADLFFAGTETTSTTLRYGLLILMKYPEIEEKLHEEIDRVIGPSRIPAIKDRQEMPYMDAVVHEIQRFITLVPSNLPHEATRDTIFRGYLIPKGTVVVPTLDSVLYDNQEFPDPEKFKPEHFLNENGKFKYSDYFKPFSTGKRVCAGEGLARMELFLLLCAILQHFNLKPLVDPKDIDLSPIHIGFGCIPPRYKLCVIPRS
Sequence of CYP2D6 (P10635 whole entry): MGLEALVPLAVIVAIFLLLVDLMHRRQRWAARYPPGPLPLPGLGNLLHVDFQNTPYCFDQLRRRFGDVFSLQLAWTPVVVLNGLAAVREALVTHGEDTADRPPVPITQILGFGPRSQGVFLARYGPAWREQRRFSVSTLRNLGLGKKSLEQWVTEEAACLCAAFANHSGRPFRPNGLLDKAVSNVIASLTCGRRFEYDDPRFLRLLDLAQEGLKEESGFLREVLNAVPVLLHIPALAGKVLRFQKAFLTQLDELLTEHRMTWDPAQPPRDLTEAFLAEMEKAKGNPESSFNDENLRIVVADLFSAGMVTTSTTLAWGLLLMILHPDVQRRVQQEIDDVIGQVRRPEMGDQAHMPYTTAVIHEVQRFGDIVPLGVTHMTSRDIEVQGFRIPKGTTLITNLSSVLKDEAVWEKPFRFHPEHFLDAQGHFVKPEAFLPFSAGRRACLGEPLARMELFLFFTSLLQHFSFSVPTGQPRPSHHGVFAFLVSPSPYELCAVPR
Sequence of CYP2C9 (P11712 whole entry): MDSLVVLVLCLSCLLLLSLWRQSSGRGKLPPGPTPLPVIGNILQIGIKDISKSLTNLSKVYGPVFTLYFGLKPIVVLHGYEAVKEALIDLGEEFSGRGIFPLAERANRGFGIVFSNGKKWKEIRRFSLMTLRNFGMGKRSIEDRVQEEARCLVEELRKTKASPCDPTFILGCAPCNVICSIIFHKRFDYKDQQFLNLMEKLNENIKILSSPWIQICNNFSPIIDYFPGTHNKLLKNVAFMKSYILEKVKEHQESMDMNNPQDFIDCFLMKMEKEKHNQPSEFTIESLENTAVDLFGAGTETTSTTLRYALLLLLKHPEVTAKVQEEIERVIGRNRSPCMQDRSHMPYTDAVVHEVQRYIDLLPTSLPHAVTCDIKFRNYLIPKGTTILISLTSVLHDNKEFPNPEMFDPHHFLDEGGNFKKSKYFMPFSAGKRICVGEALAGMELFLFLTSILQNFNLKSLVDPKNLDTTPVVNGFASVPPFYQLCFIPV
Sequence of CYP2C19 (P33261 whole entry): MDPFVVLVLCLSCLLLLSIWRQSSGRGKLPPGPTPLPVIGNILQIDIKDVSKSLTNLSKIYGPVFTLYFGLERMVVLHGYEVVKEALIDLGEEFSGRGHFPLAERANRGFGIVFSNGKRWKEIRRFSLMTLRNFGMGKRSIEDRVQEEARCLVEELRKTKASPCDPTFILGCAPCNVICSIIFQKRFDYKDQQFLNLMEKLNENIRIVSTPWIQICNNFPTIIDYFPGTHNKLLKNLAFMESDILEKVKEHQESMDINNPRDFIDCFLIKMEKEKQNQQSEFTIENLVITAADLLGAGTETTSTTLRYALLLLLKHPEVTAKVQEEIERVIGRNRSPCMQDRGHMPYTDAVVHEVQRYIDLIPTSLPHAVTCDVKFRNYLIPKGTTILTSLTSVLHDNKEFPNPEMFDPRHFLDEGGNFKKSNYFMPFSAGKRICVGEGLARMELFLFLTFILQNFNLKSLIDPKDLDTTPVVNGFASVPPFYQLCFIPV

Row | inhibitory effects on the activities of all 9 CYPs [1] | IC50 (CYP1A2) | IC50 (CYP2A6) | IC50 (CYP2B6) | IC50 (CYP2C8) | IC50 (CYP2C9) | IC50 (CYP2C19) | IC50 (CYP2D6) | IC50 (CYP2E1) | SMILES
1 | weak inhibitory effects | – | – | – | – | – | – | – | – | CC(=O)Oc1c2oc3cc(O)c(O)cc3c2c(OC(C)=O)c2oc3cc(O)c(O)cc3c12 [Polyozellin, polyozellin]
2 | – | > 50 µM | > 50 µM | 0.9 µM | 26.5 µM | 33.4 µM | 2.1 µM | 3.5 µM | > 50 µM | CCCC(C(=O)OCCN(CC)CC)(c1ccccc1)c1ccccc1 [SKF-525A, 2-diethylaminoethyl-2,2-diphenylvalerate-HCl]
